{
  "source": "ChEMBL document CHEMBL4689842",
  "about": "“EUbOPEN Chemogenomics Library wave 1” (2021)",
  "test_system": "HEK-293T",
  "assay": "Multiplex assay against HEK293T;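 on Population Tubulin-Different-Phenotype (%): share of the cells with healthy nuclei that show this phenotype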",
  "format": "toxicity, cell-based",
  "conditions": "human",
  "summary_of_the_method": "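Live cells carried four stains from seeding: Hoechst33342, BioTracker Green Microtubule Cytoskeleton Dye, MitoTracker Red and Annexin V Alexa Fluor 680. They were imaged on a CQ1 microscope at 37°C and 5% CO2 after compound addition. Using CellPathfinder machine-learning gating, cells were split into Hoechst high-intensity objects or normal cells, normal cells into healthy, pyknosed or fragmented nuclei, and pyknosed cells into mitotic or apoptotic; tubulin, mitochondrial-mass and membrane-permeability phenotypes are per cents of healthy-nucleus cells.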",
  "key": {"[1]": {"conditions": "12 h, 1 µM, compound concentration 1 uM, replicate 1"}, "[2]": {"conditions": "12 h, 1 µM, compound concentration 1 uM, replicate 2"}, "[3]": {"conditions": "12 h, 10 µM, compound concentration 10 uM, replicate 1"}, "[4]": {"conditions": "12 h, 10 µM, compound concentration 10 uM, replicate 2"}, "[5]": {"conditions": "24 h, 1 µM, compound concentration 1 uM, replicate 1"}, "[6]": {"conditions": "24 h, 1 µM, compound concentration 1 uM, replicate 2"}, "[7]": {"conditions": "24 h, 10 µM, compound concentration 10 uM, replicate 1"}, "[8]": {"conditions": "24 h, 10 µM, compound concentration 10 uM, replicate 2"}, "[9]": {"conditions": "48 h, 10 µM, compound concentration 10 uM, replicate 1"}, "[10]": {"conditions": "48 h, 10 µM, compound concentration 10 uM, replicate 2"}},
  "note": "“And” between values parts separate entries of the source, which are not always exact repeats. Identical values can stand only once.",
  "data": [
    {"compound": "CN[C@@H]1C[C@H]2O[C@@](C)([C@@H]1OC)n1c3ccccc3c3c4c(c5c6ccccc6n2c5c31)C(=O)NC4", "note": "[STAUROSPORINE]", "values": [
      {"measurement": "Population Apoptotic (%)", "setting": "[1]", "result": 27, "unit": "%"},
      {"measurement": "Population Fragmented Nuclei (%)", "setting": "[1]", "result": 37, "unit": "%"},
      {"measurement": "Population Healthy Nuclei (%)", "setting": "[1]", "result": 16, "unit": "%"},
      {"measurement": "Population Hoechst High Intensity Objects (%)", "setting": "[1]", "result": 15, "unit": "%"},
      {"measurement": "Population Membrane Permeable-Phenotype (%)", "setting": "[1]", "result": 16, "unit": "%"},
      {"measurement": "Population Mitochondria Different-Phenotype (%)", "setting": "[1]", "result": 9, "unit": "%"},
      {"measurement": "Population Mitotic Cells (%)", "setting": "[1]", "result": 72, "unit": "%"},
      {"measurement": "Population Normal (%)", "setting": "[1]", "result": 84, "unit": "%"},
      {"measurement": "Population Pyknosed Nuclei (%)", "setting": "[1]", "result": 46, "unit": "%"},
      {"measurement": "Population Tubulin-Different-Phenotype (%)", "setting": "[1]", "result": 32, "unit": "%"},
      {"measurement": "Population Apoptotic (%)", "setting": "[2]", "result": 9, "unit": "%"},
      {"measurement": "Population Fragmented Nuclei (%)", "setting": "[2]", "result": 18, "unit": "%"},
      {"measurement": "Population Healthy Nuclei (%)", "setting": "[2]", "result": 35, "unit": "%"},
      {"measurement": "Population Hoechst High Intensity Objects (%)", "setting": "[2]", "result": 10, "unit": "%"},
      {"measurement": "Population Membrane Permeable-Phenotype (%)", "setting": "[2]", "result": 12, "unit": "%"},
      {"measurement": "Population Mitochondria Different-Phenotype (%)", "setting": "[2]", "result": 13, "unit": "%"},
      {"measurement": "Population Mitotic Cells (%)", "setting": "[2]", "result": 90, "unit": "%"},
      {"measurement": "Population Normal (%)", "setting": "[2]", "result": 89, "unit": "%"},
      {"measurement": "Population Tubulin-Different-Phenotype (%)", "setting": "[2]", "result": 74, "unit": "%"},
      {"measurement": "Population Apoptotic (%)", "setting": "[3]", "result": "31% and 93% and 82%"},
      {"measurement": "Population Fragmented Nuclei (%)", "setting": "[3]", "result": "37% and 33% and 30%"},
      {"measurement": "Population Hoechst High Intensity Objects (%)", "setting": "[3]", "result": "15% and 23% and 17%"},
      {"measurement": "Population Membrane Permeable-Phenotype (%)", "setting": "[3]", "result": "20% and 15%"},
      {"measurement": "Population Normal (%)", "setting": "[3]", "result": "84% and 76% and 82%"},
      {"measurement": "Population Pyknosed Nuclei (%)", "setting": "[3]", "result": "48% and 65% and 66%"},
      {"measurement": "Population Tubulin-Different-Phenotype (%)", "setting": "[3]", "result": "25% and 33% and 57%"},
      {"measurement": "Population Hoechst High Intensity Objects (%)", "setting": "[4]", "result": "20% and 22% and 11%"},
      {"measurement": "Population Mitochondria Different-Phenotype (%)", "setting": "[4]", "result": "23% and 35% and 18%"},
      {"measurement": "Population Normal (%)", "setting": "[4]", "result": "79% and 77% and 88%"},
      {"measurement": "Population Pyknosed Nuclei (%)", "setting": "[4]", "result": "52% and 55% and 35%"},
      {"measurement": "Population Apoptotic (%)", "setting": "[5]", "result": 48, "unit": "%"},
      {"measurement": "Population Fragmented Nuclei (%)", "setting": "[5]", "result": 35, "unit": "%"},
      {"measurement": "Population Healthy Nuclei (%)", "setting": "[5]", "result": 17, "unit": "%"},
      {"measurement": "Population Hoechst High Intensity Objects (%)", "setting": "[5]", "result": 15, "unit": "%"},
      {"measurement": "Population Membrane Permeable-Phenotype (%)", "setting": "[5]", "result": 18, "unit": "%"},
      {"measurement": "Population Mitochondria Different-Phenotype (%)", "setting": "[5]", "result": 16, "unit": "%"},
      {"measurement": "Population Mitotic Cells (%)", "setting": "[5]", "result": 51, "unit": "%"},
      {"measurement": "Population Normal (%)", "setting": "[5]", "result": 84, "unit": "%"},
      {"measurement": "Population Pyknosed Nuclei (%)", "setting": "[5]", "result": 46, "unit": "%"},
      {"measurement": "Population Tubulin-Different-Phenotype (%)", "setting": "[5]", "result": 29, "unit": "%"},
      {"measurement": "Population Apoptotic (%)", "setting": "[6]", "result": 28, "unit": "%"},
      {"measurement": "Population Fragmented Nuclei (%)", "setting": "[6]", "result": 16, "unit": "%"},
      {"measurement": "Population Healthy Nuclei (%)", "setting": "[6]", "result": 30, "unit": "%"},
      {"measurement": "Population Hoechst High Intensity Objects (%)", "setting": "[6]", "result": 14, "unit": "%"},
      {"measurement": "Population Membrane Permeable-Phenotype (%)", "setting": "[6]", "result": 10, "unit": "%"},
      {"measurement": "Population Mitochondria Different-Phenotype (%)", "setting": "[6]", "result": 25, "unit": "%"},
      {"measurement": "Population Mitotic Cells (%)", "setting": "[6]", "result": 71, "unit": "%"},
      {"measurement": "Population Normal (%)", "setting": "[6]", "result": 85, "unit": "%"},
      {"measurement": "Population Pyknosed Nuclei (%)", "setting": "[6]", "result": 52, "unit": "%"},
      {"measurement": "Population Tubulin-Different-Phenotype (%)", "setting": "[6]", "result": 73, "unit": "%"},
      {"measurement": "Population Apoptotic (%)", "setting": "[7]", "result": "58% and 87% and 91%"},
      {"measurement": "Population Fragmented Nuclei (%)", "setting": "[7]", "result": "37% and 33% and 27%"},
      {"measurement": "Population Hoechst High Intensity Objects (%)", "setting": "[7]", "result": "19% and 21% and 24%"},
      {"measurement": "Population Normal (%)", "setting": "[7]", "result": "80% and 75%"},
      {"measurement": "Population Pyknosed Nuclei (%)", "setting": "[7]", "result": "46% and 65% and 70%"},
      {"measurement": "Population Fragmented Nuclei (%)", "setting": "[8]", "result": "12% and 32%"},
      {"measurement": "Population Hoechst High Intensity Objects (%)", "setting": "[8]", "result": "13% and 29% and 22%"},
      {"measurement": "Population Membrane Permeable-Phenotype (%)", "setting": "[8]", "result": "12% and 14%"},
      {"measurement": "Population Mitochondria Different-Phenotype (%)", "setting": "[8]", "result": "25% and 57% and 62%"},
      {"measurement": "Population Normal (%)", "setting": "[8]", "result": "86% and 70% and 77%"},
      {"measurement": "Population Pyknosed Nuclei (%)", "setting": "[8]", "result": "48% and 55% and 66%"},
      {"measurement": "Population Tubulin-Different-Phenotype (%)", "setting": "[8]", "result": "86% and 61% and 87%"},
      {"measurement": "Population Apoptotic (%)", "setting": "[9]", "result": "96% and 92%"},
      {"measurement": "Population Fragmented Nuclei (%)", "setting": "[9]", "result": "36% and 37%"},
      {"measurement": "Population Healthy Nuclei (%)", "setting": "[9]", "result": "0% and 1%"},
      {"measurement": "Population Hoechst High Intensity Objects (%)", "setting": "[9]", "result": "22% and 19%"},
      {"measurement": "Population Membrane Permeable-Phenotype (%)", "setting": "[9]", "result": 0, "unit": "%"},
      {"measurement": "Population Mitochondria Different-Phenotype (%)", "setting": "[9]", "result": "100% and 80%"},
      {"measurement": "Population Mitotic Cells (%)", "setting": "[9]", "result": "3% and 7%"},
      {"measurement": "Population Normal (%)", "setting": "[9]", "result": "77% and 80%"},
      {"measurement": "Population Pyknosed Nuclei (%)", "setting": "[9]", "result": 62, "unit": "%"},
      {"measurement": "Population Tubulin-Different-Phenotype (%)", "setting": "[9]", "result": "100% and 60%"},
      {"measurement": "Population Apoptotic (%)", "setting": "[10]", "result": "97% and 93%"},
      {"measurement": "Population Fragmented Nuclei (%)", "setting": "[10]", "result": "23% and 21%"},
      {"measurement": "Population Healthy Nuclei (%)", "setting": "[10]", "result": "19% and 17%"},
      {"measurement": "Population Hoechst High Intensity Objects (%)", "setting": "[10]", "result": "21% and 26%"},
      {"measurement": "Population Membrane Permeable-Phenotype (%)", "setting": "[10]", "result": "6% and 5%"},
      {"measurement": "Population Mitochondria Different-Phenotype (%)", "setting": "[10]", "result": "66% and 73%"},
      {"measurement": "Population Mitotic Cells (%)", "setting": "[10]", "result": "2% and 6%"},
      {"measurement": "Population Normal (%)", "setting": "[10]", "result": 73, "unit": "%"},
      {"measurement": "Population Pyknosed Nuclei (%)", "setting": "[10]", "result": "57% and 61%"},
      {"measurement": "Population Tubulin-Different-Phenotype (%)", "setting": "[10]", "result": "72% and 84%"}
    ]}
  ]
}
